Test results from ChEMBL document CHEMBL1123858, “Synthesis and gastrointestinal pharmacology of a 3E,5Z diene analogue of misoprostol” (1987).

How the values were obtained:
Canis familiaris [1] = experiment: Tested for gastric antisecretory activity in histamine-stimulated gastric fistula dogs by intragastric administration; format: functional; conditions: Canis lupus familiaris, Stomach, po
Method in brief: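 Conscious adult female beagles (6–12 kg) with simple gastric fistulas, fasted 18 h. After a 30-min basal period, drug given intragastrically via dosing plug with cannula closed 30 min, then histamine infused at 15 µg kg-1 h-1. Juice collected every 30 min for 4 h and titrated with 0.1 N NaOH to pH 7.0. ED50 is 50% inhibition of 4-h total acid output, from three-dose curves.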

Canis familiaris [2] = experiment: Tested for relative antisecretory potency in histamine-stimulated gastric fistula dogs by intragastric administration; format: functional; conditions: Canis lupus familiaris, Stomach, po
Method in brief: (§1)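 Gastric fistula beagles given drug intragastrically, then histamine infused at 15 µg kg-1 h-1. Total acid output collected over 4 h by NaOH titration to pH 7.0, and percent inhibition curves built. Relative antisecretory potency and its limits were computed by bioassay statistical analysis of these dose-response data.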

Canis familiaris [3] = species: Canis familiaris; experiment: Activity ratio ED50 of diarrhea to ED50 of antisecretory in histamine -stimulated gastric fistula dogs; format: functional, Canis lupus familiaris, Stomach
Method in brief: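 Ratio of the 8-h rat diarrhea ED50 to the dog antisecretory ED50. Diarrhea: fasted (24 h) male Charles River rats (210–230 g; n = 6–12) given logarithmically graded oral doses and scored all-or-none hourly to 8 h, with ED50 from a maximum-likelihood logistic model. Antisecretory ED50: intragastric dosing in histamine-infused gastric fistula dogs, from 4-h acid output.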

Canis familiaris [4] = experiment: Tested for relative antisecretory potency in histamine-stimulated gastric fistula dogs by intragastric administration; value ranges from (0.53-1.76); format: functional; conditions: Canis lupus familiaris, Stomach, po; method in brief: as §1
Canis familiaris [5] = experiment: Tested for relative antisecretory potency in histamine-stimulated gastric fistula dogs by intragastric administration; value ranges from (0.13-0.48); format: functional; conditions: Canis lupus familiaris, Stomach, po; method in brief: as §1
Canis familiaris [6] = experiment: Tested for gastric antisecretory activity in histamine-stimulated Heidenhain pouch dogs by intravenous administration; format: functional; conditions: Canis lupus familiaris, Stomach

Row | Compound | ED50 (Canis familiaris [1]) | relative potency (Canis familiaris [2]) | Ratio (Canis familiaris [3]) | relative potency (Canis familiaris [4]) | relative potency (Canis familiaris [5]) | ED50 (Canis familiaris [6])
1 | CCCCC(C)(O)C/C=C/[C@H]1[C@H](O)CC(=O)[C@@H]1C/C=C\C=C\CC(=O)OC (stereo not given in full) | 0.08 µg/kg | 1 | 1638 | – | – | –
2 | CCCCC(C)(O)C/C=C/[C@H]1[C@H](O)CC(=O)[C@@H]1C/C=C\C=C/CC(=O)OC.CCCCC(C)(O)C/C=C/[C@H]1[C@H](O)CC(=O)[C@@H]1C/C=C\C=C\CC(=O)OC (mixture of isomers) | 0.08 µg/kg | – | 8025 | 0.95 | – | –
3 | CCCCC(C)(O)C/C=C/[C@H]1[C@H](O)CC(=O)[C@@H]1CCCCCCC(=O)OC (stereo not given in full) [MISOPROSTOL] | 0.28 µg/kg | – | 1364 | – | 0.26 | –
4 | CCCCC(C)(O)C/C=C/[C@H]1[C@H](O)CC(=O)[C@@H]1CC#C/C=C/CC(=O)OC (stereo not given in full) | – | – | – | – | – | > 1 µg/kg
